{"source": "paper PMC6748665", "about": "(Journal of Medicinal Chemistry, 2019)", "key": {"PaTrmD [1]": {"molecular_target": "T1, PaTrmD (Pseudomonas aeruginosa, UniProt Q9HXQ1)", "T1 sequence (Q9HXQ1 5-250)": "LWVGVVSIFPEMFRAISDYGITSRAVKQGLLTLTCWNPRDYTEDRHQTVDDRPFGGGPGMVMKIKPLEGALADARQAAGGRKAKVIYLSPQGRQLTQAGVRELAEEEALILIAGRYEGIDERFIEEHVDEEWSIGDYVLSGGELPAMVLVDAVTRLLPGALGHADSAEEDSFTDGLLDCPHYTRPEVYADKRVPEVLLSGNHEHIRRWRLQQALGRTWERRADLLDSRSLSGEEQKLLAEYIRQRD", "assay": "TrmD inhibitor assay", "format": "biochemical", "details": "for reduction of enzyme inhibitory activity compared with the alkyl chain: ethylene glycol substituents", "method_in_brief": "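E. coli-expressed PaTrmD (IMAC and size-exclusion purified, 8 nM) was preincubated 15 min at ambient temperature with serially diluted inhibitor (0–500 μM). Reaction buffer was 50 mM Tris-HCl pH 8.0, 80 mM NaCl, 1 mM MgCl2, 0.5 mM DTT and 0.01% Triton X-100, with 2 μM SAM and 0.5 μM in vitro-transcribed tRNALeu(CAG). Reactions ran 45 min at 37 °C. SAH was detected by MTase-Glo luminescence against an SAH standard curve.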"}, "[2]": {"system": "collection of Gram-positive and Gram-negative bacteria", "assay": "Single-dose", "format": "cell-based", "details": "against Gram-positive bacteria and mycobacteria; single dose 100 μM"}, "PaTrmD [3]": {"molecular_target": "T1, PaTrmD", "assay": "Surface plasmon resonance", "format": "binding", "details": "SPR"}, "bacteria": {"system": "bacteria", "details": "in words; cited from earlier work"}, "SaTrmD": {"molecular_target": "T2, SaTrmD (Staphylococcus aureus, UniProt Q2FZ43)", "T2 sequence (Q2FZ43 1-245)": "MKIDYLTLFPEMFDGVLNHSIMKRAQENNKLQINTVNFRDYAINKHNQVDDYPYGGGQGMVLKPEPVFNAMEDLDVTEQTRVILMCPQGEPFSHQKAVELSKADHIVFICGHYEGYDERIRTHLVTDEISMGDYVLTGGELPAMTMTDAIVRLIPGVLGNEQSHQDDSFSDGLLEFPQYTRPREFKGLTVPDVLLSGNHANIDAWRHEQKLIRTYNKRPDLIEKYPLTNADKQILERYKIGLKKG", "details": "cited from earlier work"}, "PaTrmD [4]": {"molecular_target": "T1, PaTrmD", "assay": "Thermal stability", "format": "binding"}, "PaTrmD [5]": {"molecular_target": "T1, PaTrmD", "details": "ref 15 (Hill et al.); cited from earlier work"}, "[6]": {"details": "PaTrmD, O^6-substituted thienopyrimidinones, NA = not active up to 50 μM"}}, "note": "Read-outs that look alike come from different tables or passages of the source."}
{"compound": "O=C(NCc1ccc(CNC2CCCCC2)cc1)c1csc2nc[nH]c(=O)c12", "note": "[Compound 16, N-(4-((Cyclohexylamino)methyl)benzyl)-4-oxo-3,4-dihydrothieno[2,3-d]pyrimidine-5-carboxamide]", "values": [{"measurement": "TrmD inhibitory activity (in words)", "setting": "PaTrmD [1]; PaTrmD", "value": "submicromolar activity"}]}
{"compound": "O=C(NCc1ccc(CNCCOCCO)cc1)c1csc2nc[nH]c(=O)c12", "note": "[Compound 25, N-(4-(((2-(2-Hydroxyethoxy)ethyl)amino)methyl)benzyl)-4-oxo-3,4-dihydrothieno[2,3-d]pyrimidine-5-carboxamide]", "values": [{"measurement": "reduction of enzyme inhibitory activity compared with the alkyl chain", "setting": "PaTrmD [1]; PaTrmD", "value": "4–8 fold"}]}
{"compound": "O=C(NCc1ccc(CNCc2ccccc2)cc1)c1csc2nc[nH]c(=O)c12", "note": "[Compound 14, N-(4-((Benzylamino)methyl)benzyl)-4-oxo-3,4-dihydrothieno[2,3-d]pyrimidine-5-carboxamide]", "values": [{"measurement": "TrmD inhibitory activity (in words)", "setting": "PaTrmD [1]; PaTrmD", "value": "submicromolar activity"}]}
{"compound": "O=C(NCc1ccc(CNC23CC4CC(CC(C4)C2)C3)cc1)c1csc2nc[nH]c(=O)c12", "note": "[Compound 17, N-(4-((((3s,5s,7s)-Adamantan-1-yl)amino)methyl)benzyl)-4-oxo-3,4-dihydrothieno[2,3-d]pyrimidine-5-carboxamide]", "values": [{"measurement": "TrmD inhibitory activity (in words)", "setting": "PaTrmD [1]; PaTrmD", "value": "submicromolar activity"}]}
{"compound": "O=C(NCc1ccc(CN2CCOCC2)cc1)c1csc2nc[nH]c(=O)c12", "note": "[Compound 10, N-(4-(Morpholinomethyl)benzyl)-4-oxo-3,4-dihydrothieno[2,3-d]pyrimidine-5-carboxamide]", "values": [{"measurement": "reduction of inhibitory activity compared with AZ51", "setting": "PaTrmD [1]; PaTrmD", "value": "6–16 fold"}]}
{"compound": "CCOCCOCCNCc1ccc(CNC(=O)c2csc3nc[nH]c(=O)c23)cc1", "note": "[Compound 26, N-(4-(((2-(2-Ethoxyethoxy)ethyl)amino)methyl)benzyl)-4-oxo-3,4-dihydrothieno[2,3-d]pyrimidine-5-carboxamide]", "values": [{"measurement": "reduction of enzyme inhibitory activity compared with the alkyl chain", "setting": "PaTrmD [1]; PaTrmD", "value": "4–8 fold"}]}
{"compound": "N-(4-((Benzylamino)methyl)benzyl)-4-methoxythieno[2,3-d]pyrimidine-5-carboxamide [Compound 39]", "values": [{"measurement": "IC50", "setting": "PaTrmD [1]; [6]", "value": "> 50", "unit": "µM"}]}
{"compound": "N-(4-((Benzylamino)methyl)benzyl)-4-propoxythieno[2,3-d]pyrimidine-5-carboxamide [Compound 40]", "values": [{"measurement": "IC50", "setting": "PaTrmD [1]; [6]", "value": "> 50", "unit": "µM"}]}
{"compound": "N-(4-((Octylamino)methyl)benzyl)-4-propoxythieno[2,3-d]pyrimidine-5-carboxamide [Compound 43]", "values": [{"measurement": "IC50", "setting": "PaTrmD [1]; [6]", "value": "> 50", "unit": "µM"}]}
{"compound": "CCCCCCCCCCCCNCc1ccc(CNC(=O)c2csc3nc[nH]c(=O)c23)cc1", "note": "[Compound 24, N-(4-((Dodecylamino)methyl)benzyl)-4-oxo-3,4-dihydrothieno[2,3-d]pyrimidine-5-carboxamide]", "values": [{"measurement": "growth inhibitory activity at 100 μM", "setting": "[2]", "value": "showed growth inhibitory activity"}]}
{"compound": "CCCCCCCCNCc1ccc(CNC(=O)c2csc3nc[nH]c(=O)c23)cc1", "note": "[Compound 15, N-(4-((Octylamino)methyl)benzyl)-4-oxo-3,4-dihydrothieno[2,3-d]pyrimidine-5-carboxamide]", "values": [{"measurement": "growth inhibitory activity at 100 μM", "setting": "[2]", "value": "showed growth inhibitory activity"}, {"measurement": "higher binding affinity (KD) to PaTrmD compared with AZ51", "setting": "PaTrmD [3]", "value": "~50", "unit": "fold"}, {"measurement": "IC50", "setting": "PaTrmD [1]", "value": "0.02 ± 0.01", "unit": "µM"}, {"measurement": "increase of IC50 when tRNA concentration was increased", "setting": "PaTrmD [1]; PaTrmD, tRNA competition assay, from 0.02 to 0.26 μM", "value": 13, "unit": "fold"}]}
{"compound": "N-(4-(Morpholinomethyl)benzyl)-4-propoxythieno[2,3-d]pyrimidine-5-carboxamide [Compound 46]", "values": [{"measurement": "IC50", "setting": "PaTrmD [1]; [6]", "value": "> 50", "unit": "µM"}]}
{"compound": "CCCCCCCCN(Cc1ccccc1)Cc1ccc(CNC(=O)c2csc3nc[nH]c(=O)c23)cc1", "note": "[Compound 20, N-(4-((Benzyl(octyl)amino)methyl)benzyl)-4-oxo-3,4-dihydrothieno[2,3-d]pyrimidine-5-carboxamide]", "values": [{"measurement": "TrmD inhibitory activity (in words)", "setting": "PaTrmD [1]; PaTrmD", "value": "nearly abolished"}]}
{"compound": "O=C(NCc1ccc(CN2CCCCC2)cc1)c1csc2nc[nH]c(=O)c12", "note": "[Compound 9, 4-Oxo-N-(4-(piperidin-1-ylmethyl)benzyl)-3,4-dihydrothieno[2,3-d]pyrimidine-5-carboxamide]", "values": [{"measurement": "reduction of inhibitory activity compared with AZ51", "setting": "PaTrmD [1]; PaTrmD", "value": "6–16 fold"}]}
{"compound": "4-Methoxy-N-(4-(morpholinomethyl)benzyl)thieno[2,3-d]pyrimidine-5-carboxamide [Compound 45]", "values": [{"measurement": "IC50", "setting": "PaTrmD [1]; [6]", "value": "> 50", "unit": "µM"}]}
{"compound": "NC1CCN(Cc2ccc(CNC(=O)c3csc4nc[nH]c(=O)c34)cc2)CC1", "note": "[AZ51]", "values": [{"measurement": "faster on-rate (association rate) compared to SAH", "setting": "PaTrmD [3]; PaTrmD", "value": "~2", "unit": "fold"}, {"measurement": "slower off-rate (dissociation rate) compared to SAH", "setting": "PaTrmD [3]; PaTrmD", "value": "~30", "unit": "fold"}, {"measurement": "antibacterial activity", "setting": "bacteria", "value": "lacked antibacterial activity"}, {"measurement": "IC50", "setting": "SaTrmD", "value": 1.2, "unit": "µM"}, {"measurement": "Tm higher than thermostabilization conferred by SAH", "setting": "PaTrmD [4]", "value": 17, "unit": "°C"}, {"measurement": "IC50", "setting": "PaTrmD [5]", "value": 0.039, "unit": "µM"}]}
{"compound": "4-(Hexyloxy)-N-(4-((octylamino)methyl)benzyl)thieno[2,3-d]pyrimidine-5-carboxamide [Compound 44]", "values": [{"measurement": "IC50", "setting": "PaTrmD [1]; [6]", "value": "> 50", "unit": "µM"}]}
{"compound": "CCCCCCCCCCNCc1ccc(CNC(=O)c2csc3nc[nH]c(=O)c23)cc1", "note": "[Compound 23, N-(4-((Decylamino)methyl)benzyl)-4-oxo-3,4-dihydrothieno[2,3-d]pyrimidine-5-carboxamide]", "values": [{"measurement": "growth inhibitory activity at 100 μM", "setting": "[2]", "value": "showed growth inhibitory activity"}]}
